Source: ChEMBL document CHEMBL1123671, “1-Aryl-2-(aminomethyl)cyclopropanecarboxylic acid derivatives. A new series of potential antidepressants” (J Med Chem, 1987)

How the values were obtained:
Mus musculus [1] = test: Ability to kill 50% of the animals (administered orally), after sublethal dose of yohimbine (25 mg/Kg) when given subcutaneously.; format: functional
Mus musculus [2] = organism: Mus musculus; test: Percent increase of the diameter of the test pupil (% mydriasis) in comparison with that of the control pupil.; format: functional
Method in brief: (§1)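 One drop (0.1 mL) of a 1% aqueous solution instilled into the left eye of 10 mice; right eye as untreated control. Both pupil diameters measured by ocular micrometer; mean mydriasis given as percent increase of test pupil diameter over control pupil.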

[3] = Ability to kill 50% of the animals after 24h, when administered perorally; format: ADME, organism-based; conditions: mouse, in vivo, po
Mus musculus [4] = test: Antagonism of tetrabenazine-induced ptosis in mice was evaluated after oral administration; format: functional
Method in brief: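 Mice dosed orally at various doses (highest 30 mg/kg) 30 min before tetrabenazine 40 mg/kg ip. Blepharoptosis scored 0–2 thirty minutes after tetrabenazine. Group score sums expressed as percentage.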

Mus musculus [5] = test: Potentiation of 5-hydroxytryptophan-induced head twitch in mice after oral administration; format: functional
Mus musculus [6] = organism: Mus musculus; test: % increase of the diameter of the test pupil (% mydriasis) in comparison with that of the control pupil.; format: functional, organism-based; method in brief: as §1
Mus musculus [7] = test: Compound was tested for its ability to kill 50% of the animals after 24h, when administered perorally; format: functional; conditions: po

Row | Compound | ED50 (Mus musculus [1]) [mg/kg] | Mydriasis (Mus musculus [2]) [%] | LD50 at 24 h [3] [mg/kg] | ED50 (Mus musculus [4]) [mg/kg] | ED50 (Mus musculus [5]) [mg/kg] | Mydriasis (Mus musculus [6]) | LD50 (Mus musculus [7]) [mg/kg]
1 | CCOC(=O)[C@@]1(c2ccccc2)CC1CNCc1ccccc1.Cl (stereo not given in full) | > 30 | 16 | 316 | – | – | – | –
2 | CC(C)OC(=O)[C@@]1(c2ccc(Cl)cc2)CC1CN.Cl (stereo not given in full) | 2 | 23 | 255 | 8 | 50 | – | –
3 | CCCCN(C)CC1C[C@@]1(C(=O)OCC)c1ccccc1.Cl (stereo not given in full) | 27 | 61 | 255 | – | – | – | –
4 | CCOC(=O)[C@@]1(c2ccccc2)CC1CN(C)CCc1ccccc1.Cl (stereo not given in full) | 15 | 30 | 1000 | > 30 | > 30 | – | –
5 | CCCCCCN(CCCCCC)C(=O)[C@@]1(c2ccccc2)CC1CN.O=C(O)C(=O)O (stereo not given in full) | > 100 | – | – | > 30 | > 1000 | Not significant | > 1000
6 | CC(C)N(C(=O)[C@@]1(c2ccccc2)CC1CN)C(C)C.Cl (stereo not given in full) | 15 | – | 100 | 30 | > 30 | Not significant | –
7 | CCOC(=O)[C@@]1(c2ccccc2)CC1CN.Cl (stereo not given in full) | 100 | 33 | 316 | 30 | 73 | – | –
8 | CCNC(=O)[C@@]1(c2ccccc2)CC1CN.O=C(O)C(=O)O (stereo not given in full) | 19 | – | 316 | > 30 | > 100 | Not significant | –
9 | CCOC(=O)[C@@]1(c2ccc(Cl)cc2)CC1CN(C)C.Cl (stereo not given in full) | 2 | 24 | 422 | 6 | 35 | – | –
10 | CCN(CC)C(=O)[C@]1(c2ccccc2)C[C@@H]1CN.Cl [1R,2S-MILNACIPRAN HYDROCHLORIDE] | > 100 | – | 562 | > 30 | > 100 | Not significant | –
11 | CCOC(=O)[C@@]1(c2ccc(OC)cc2)CC1CN(C)C.Cl (stereo not given in full) | > 30 | 38 | 562 | – | – | – | –
12 | CCOC(=O)[C@@]1(c2ccccc2)CC1CN(C)C.Cl (stereo not given in full) | 10 | 40 | > 1000 | 1.4 | – | – | –
13 | CCN(CC)C(=O)[C@]1(c2ccccc2)C[C@H]1CN.Cl | 0.5 | – | 237 | 0.5 | > 100 | Not significant | –
14 | CN(C)CCCN1c2ccccc2CCc2ccccc21 [IMIPRAMINE] | 7 | 61 | – | 5 | 60 | – | –
15 | CCN(CC)C(=O)[C@]1(c2ccc(F)cc2)CC1CN.Cl (stereo not given in full) | 5 | – | 422 | 10 | 50 | Not significant | –
16 | CCOC(=O)[C@@]1(c2ccccc2)CC1CN(CCO)CCO.O=C(O)/C=C\C(=O)O (stereo not given in full) | > 100 | – | > 1000 | – | – | Not significant | –
17 | CCCOC(=O)[C@@]1(c2ccccc2)CC1CN(C)C.O=C(O)/C=C/C(=O)O (stereo not given in full) | 25 | 55 | 562 | 30 | > 100 | – | –
18 | CCOC(=O)[C@@]1(c2ccccc2)CC1CNC.Cl (stereo not given in full) | 30 | 62 | 562 | – | – | – | –

Row | Compound | ED50 (Mus musculus [1]) [mg/kg] | Mydriasis (Mus musculus [2]) [%] | LD50 at 24 h [3] [mg/kg] | ED50 (Mus musculus [4]) [mg/kg] | ED50 (Mus musculus [5]) [mg/kg] | Mydriasis (Mus musculus [6]) | LD50 (Mus musculus [7]) [mg/kg]
19 | CCCN(CCC)C(=O)[C@@]1(c2ccccc2)CC1CN.O=C(O)C(=O)O (stereo not given in full) | 9 | 27 | 100 | 5.5 | – | – | –
20 | CCOC(=O)[C@@]1(c2ccc(F)cc2)CC1CN(C)C.Cl (stereo not given in full) | 12 | 76 | 562 | 8 | – | – | –
21 | CCN(CC)C(=O)[C@]1(c2ccc(Cl)cc2)CC1CN.Cl (stereo not given in full) | 3 | 11 | 422 | 9 | > 100 | – | –
22 | COC(=O)[C@@]1(c2ccccc2)CC1CN(C)C.Cl (stereo not given in full) | 29 | 60 | 750 | 30 | – | – | –
23 | CCOC(=O)[C@@]1(c2ccccc2)CC1CN(C)CCO.O=C(O)/C=C/C(=O)O (stereo not given in full) | 56 | 23 | > 1000 | – | – | – | –
24 | CC(C)OC(=O)[C@@]1(c2ccccc2)CC1CN.Cl (stereo not given in full) | 18 | 20 | 100 | – | 54 | – | –
25 | CCN(CC)C(=O)[C@]1(c2cccc(Cl)c2)CC1CN.Cl (stereo not given in full) | 3 | – | 100 | 0.9 | > 10 | Not significant | –
26 | CN(C)CCCN1c2ccccc2CCc2ccc(Cl)cc21 [CLOMIPRAMINE] | 5 | 38 | 556 | 9 | 37 | – | –
27 | CCOC(=O)[C@@]1(c2ccccc2)CC1CN1CCCC1.Cl (stereo not given in full) | > 100 | 53 | 562 | – | – | – | –
28 | CC(C)OC(=O)[C@@]1(c2ccccc2)CC1CN(C)C.Cl (stereo not given in full) | 18 | 73 | 422 | 7 | – | – | –
29 | NCC1C[C@@]1(C(=O)N1CCCC1)c1ccccc1.O=C(O)C(=O)O (stereo not given in full) | 48 | 12 | 562 | 20 | > 100 | – | –
30 | CCOC(=O)[C@@]1(c2ccccc2)CC1CN(C(C)C)C(C)C.O=C(O)/C=C\C(=O)O (stereo not given in full) | 70 | 49 | 750 | – | – | – | –
31 | CNCCCN1c2ccccc2CCc2ccccc21 [DESIPRAMINE] | 2 | 46 | 572 | 3 | > 100 | – | –
32 | Cl.NCC1C[C@@]1(C(=O)O)c1ccccc1 (stereo not given in full) | > 100 | – | > 1000 | > 30 | > 100 | Not significant | –
33 | C=CCOC(=O)[C@@]1(c2ccccc2)CC1CN(C)C.O=C(O)/C=C/C(=O)O (stereo not given in full) | 16 | 44 | 1000 | – | – | – | –
34 | CCCCN(CCCC)C(=O)[C@@]1(c2ccccc2)CC1CN.O=C(O)C(=O)O (stereo not given in full) | > 100 | – | 562 | > 30 | > 100 | Not significant | –
35 | CCN(CC)C(=O)[C@@]1(c2ccccc2)CC1CNC.O=C(O)C(=O)O (stereo not given in full) | 4 | – | 316 | 13 | > 100 | Not significant | –
36 | Cc1ccc([C@]2(C(=O)OC(C)C)CC2CN)cc1.Cl (stereo not given in full) | 30 | – | 1000 | 17 | 100 | Not significant | –
